# Hep lipid drop: modulators of hepatic lipid droplet formation | 240,000 compounds, 0.4% hits | inhibition, % at 6.5 µM | AML12 mouse hepatocytes, oleate lipid droplets, BODIPY imaging | AID 1656;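 active means lipid droplet intensity inhibited by at least 50%, with more than 500 cells counted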
#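 Material – AML12 mouse liver cells · Also added – oleate loading, 100 µM · Compound dosing – 6.5 µM single-point dosing · Times – overnight treatment with compound plus oleate · Measured by – fluorescence imaging, 20x objective, two fields per well · Read-out – percent inhibition of filter-corrected integrated lipid droplet intensity per well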
# 697 NFkB inh: inhibitors of the PMA/ionomycin-induced NF-kB reporter in 697 B cells | 330,000 compounds, 0.33% hits | 697 B-cell NF-kB luciferase reporter, 16 h | inhibition, % at 4 µM; in the data active means inhibition above about 35%
# H9c2 TAG inh: triacylglycerol accumulation inhibition. AID 651582. 230,000 compounds, 0.66% hits. H9c2 cells, Nile Red lipid (TAG) fluorescence; cells loaded with 200 µM oleic acid. inhibition, % at 12.5 µM;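 active means pattern-corrected inhibition of lipid staining of at least 50% with the nuclear-stain viability signal not falling by more than 50%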;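 further: 0% = DMSO wells and 100% = triacsin C control wells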
# aSyn 5UTR inh: MLPCN primary screen, SNCA 5' untranslated region; inhibition, % (tested at 7.5 µM); alpha-synuclein 5'UTR reporter, inhibitor activity; AID 1813; 300,000 compounds, 0.82% hits; in the data active means inhibition above about 60%;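 further: H4 neuroglioblastoma cells stably carrying SNCA 5'UTR luciferase fusion; 0% = DMSO wells and 100% = positive control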
# Jurkat NFkB inh: lowers PMA/ionomycin-induced NF-kB signal in Jurkat cells; AID 435003; PMA/ionomycin-induced NF-kB luciferase reporter, luminescence; inhibition, % at 4 µM; 330,000 compounds, 0.53% hits; in the data active means inhibition above about 50%
# APP transl inh: APP translation inhibition. SH-SY5Y APP 5'UTR-luciferase reporter, luminescence. inhibition, % at 2 µM. 190,000 compounds, 0.82% hits. AID 1285;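 active means inhibition above a set limit, derived from the sample mean plus 3 SD, cut at about 45% in these data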
# Hep lipid conf: confirmation of inhibitors of hepatic lipid droplet formation. shares compounds with Hep lipid drop. 870 compounds, 65% hits. inhibition, % at 5.2 µM. AML12 mouse hepatocytes, BODIPY lipid droplet imaging; droplets induced with 100 µM oleic acid;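 active means inhibition of lipid droplet metric at least 50%, with more than 300 cells in each of four replicates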;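 further: plate controls were DMSO with oleic acid for no effect and 5 µM Triacsin-C for full effect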
# AML12 cytotox: AML12 hepatocyte cytotoxicity (counter-screen). shares compounds with Hep lipid drop. AML12 mouse hepatocytes, DAPI nuclear morphology cytotoxicity imaging; active compounds read high; cells fed 100 µM oleate overnight. z-score at 5 µM. 870 compounds, 3% hits. AID 463200; in the data active means z-score above about 6.3;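 further: compound exposure lasted overnight at 37 °C before fixation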
# AML12 tox conf: AML12 hepatocyte cytotoxicity, confirmed | shares compounds with Hep lipid drop | AML12 mouse hepatocyte viability, ATP luminescence; cells loaded with 100 µM oleic acid | cytotoxicity, % at 50 µM | 530 tested, under 10 active;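 active means cytotoxicity above 50% in each of four replicates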;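 further: compound exposure lasted overnight at 37 °C before the ATP read; 0% = DMSO-treated cells and 100% = wells with no cells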
# * marks the source's active call; other numbers are inactive results; . = no result shown. Only some compounds are listed: those with a hit (about 1.9% of all), similar ones and a draw of the others.
SMILES,Hep lipid drop,697 NFkB inh,H9c2 TAG inh,aSyn 5UTR inh,Jurkat NFkB inh,APP transl inh,Hep lipid conf,AML12 cytotox,others
COc1cc(C(O)c2nc(-c3ccc(N(C)C)cc3)cs2)ccc1F (stereo unspecified),.,.,-28.9,.,.,.,.,.,
O=C(CSc1nc(O)cc(=O)[nH]1)N1c2ccccc2Sc2ccccc21,55.9*,5.0,.,13.9,-27.0,-13.0,8.5,0.465,
CNc1ccc(-c2cccc([N+](=O)[O-])c2)cn1,.,.,8.5,.,.,.,.,.,
CCOc1ccc(CCNC(=O)CCC(=O)N2CCSc3ccccc32)cc1OCC,91.2*,-5.2,.,8.5,19.6,.,110.0*,-0.669,AML12 tox conf=17.5
COC(=O)/C(=C\c1ccc2c(c1)c1ccccc1n2C)NC(=O)c1ccccc1,51.7*,-5.4,.,-49.6,-21.6,-7.6,92.6*,0.985,AML12 tox conf=0.8
CC(/C=C1\N=C(SCc2ccccc2)SC1=O)=C\c1ccccc1,19.4,13.1,.,-14.4,-2.9,8.1,.,.,
COC(=O)c1ccc(CN2CCCC(CCC(=O)NCc3ccc(C)o3)C2)cc1 (stereo unspecified),-9.6,17.0,0.0,-12.6,9.4,-6.5,.,.,
COc1ccc(-c2oc3ncnc(NCCN4CCOCC4)c3c2-c2ccc(OC)cc2)cc1,.,-51.7,-76.9,44.9,-11.2,-6.0,.,.,
O=C(NC(=S)NNC(=O)c1ccccc1O)c1cccs1,-0.8,-17.1,.,-38.0,0.6,.,.,.,
COc1ccc(OC)c(NC(=O)c2cc3oc4ccccc4c3cc2O)c1,108.2*,11.0,.,-20.8,-5.1,.,17.9,0.111,
Cc1nn(-c2ccccn2)c(C)c1Oc1ccccc1O,.,-2.2,.,0.6,9.5,0.9,.,.,
Cc1cccc(N(C(=O)C(F)(F)F)C(C(=O)NC2CCCCC2)c2cccs2)c1 (stereo unspecified),.,14.8,.,20.3,2.1,-12.1,.,.,
CN(C)/C=N/n1cnc2ccccc2c1=O,61.1*,7.5,2.7,-18.8,-5.9,.,-23.7,-0.364,
COc1ccc(C)cc1NC(=O)C/C(C)=N/NC(=O)Cc1cccc2ccccc12,72.3*,5.6,.,1.1,-11.7,.,70.0*,-0.611,AML12 tox conf=10.7
COc1ccc(-c2nc3c(c4nnc(SC(C)C(=O)Nc5ccc(C)cc5)n24)COC(C)(C)C3)cc1 (stereo unspecified),62.1*,-50.4,.,31.4,-9.6,0.9,79.4*,-0.771,AML12 tox conf=-6.2
Cc1ccc(F)c(S(=O)(=O)NC(=O)C2(C)CCN2C(=O)CC2CCCCC2)c1 (stereo unspecified),.,.,6.4,.,.,.,.,.,
CCOc1ccc(CCNC(=O)Cn2cccc2C(=O)c2ccccc2)cc1OCC,84.1*,-10.1,.,7.0,5.1,18.9,108.8*,0.411,AML12 tox conf=12.7
CCCCCn1c(N)c(-c2nc3ccccc3s2)c2c([N+](=O)[O-])nn(CC)c(=O)c21,71.5*,-1.3,.,32.1,4.0,-2.3,73.3*,-0.716,AML12 tox conf=-14.2
CCC(C)(C)n1nnnc1CN1CCC(c2nc3ccc(C)cc3[nH]2)CC1,.,19.8,.,21.8,4.0,-1.2,.,.,
COc1cccc(CNS(=O)(=O)c2ccc(S(=O)(=O)NC3CC3)cc2)c1,80.5*,5.9,.,-0.1,25.7,.,108.0*,0.015,AML12 tox conf=16.2
CCOc1ccc(CCNC(=O)c2ccc3ccccc3n2)cc1OCC,77.5*,-31.3,43.2,-20.6,-0.7,.,107.1*,-0.78,AML12 tox conf=22.5
COCCNC(=S)N1CCc2cc(OC)c(OC)cc2C1COc1cc(C)cc(C)c1 (stereo unspecified),61.6*,-15.1,.,-10.8,-9.0,-2.5,90.3*,0.581,AML12 tox conf=-1.7
N#CC(=NCc1cccnc1)C1=C(O)c2ccccc2C1=O,1.2,-12.6,1.2,17.5,5.6,.,.,.,
COc1ccc(Cl)cc1NC(=S)N1CCCC1,-6.8,-27.8,0.8,-9.9,-34.7,2.1,.,.,
Cc1ccc(C(=O)NNC(=O)CSc2n[nH]c(-c3cccnc3)n2)cc1,-44.6,4.8,-2.8,20.5,5.7,1.5,.,.,
Cc1ccc(C(=O)N/C(=C\c2ccc(-c3ccccc3[N+](=O)[O-])o2)C(=O)NCCCN(C)C)cc1,-4.2,11.4,.,35.3,8.2,.,.,.,
CCN1CCN(CCC(=O)Nc2cc(OC)cc(OC)c2)CC1,11.8,-3.3,.,3.2,9.1,.,.,.,
Cc1coc2cc3oc(=O)cc(C)c3cc12,52.5*,-6.5,.,-0.1,0.4,-0.1,-22.0,0.568,
